Results reported in ChEMBL document CHEMBL1150877, “Total synthesis and biological activities of (+)- and (-)-boscialin and their 1'-epimers” (J Nat Prod, 1998).
Values after ≈ are worked out from the molar mass of the structure shown. Active and inactive are the calls of the source. The calls are words filed in the database; no cut-off is given here.

What was measured:
Corynebacterium xerosis = test: Antimicrobial activity against Corynebacterium xerosis ATCC 373 after 24 hrs by agar diffusion assay; assay type: functional
Outline: (§1)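 Overnight cultures were diluted in 0.9% NaCl and mixed into molten casein soymeal peptone agar at a final 5 × 10⁴–10⁵ CFU/mL, which was layered onto agar plates. Test substances (100 µL of 1 mg/mL in H2O) were placed in 1 cm wells. Plates were incubated at 37 °C for 24 h, and inhibition zone diameters were measured.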

[1] = test system: Corynebacterium minutissimum; test: Antimicrobial activity against Corynebacterium minutissium ATCC 23348 after 24 hrs by agar diffusion assay; assay type: functional; outline: as §1
Staphylococcus aureus = test: Antimicrobial activity against Staphylococcus aureus ATCC 9144 after 24 hrs by agar diffusion assay; assay type: functional; outline: as §1
Candida albicans = test: Antimicrobial activity against Candida albicans ATCC 10231 after 24 hrs by agar diffusion assay; assay type: functional; outline: as §1
Trypanosoma cruzi = test: Antitrypanosomal activity against Trypanosoma cruzi MHOM/Br/OO/Y trypomastigotes up to 100 ug/ml after 5 days
[2] = test system: Trypanosoma brucei rhodesiense; test: Antitrypanosomal activity against blood stream form of Trypanosoma brucei rhodesiense STIB 900; assay type: functional, organism-based
Outline: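 Bloodstream-form trypanosomes at 200 cells/100 µL were exposed for 72 h to threefold dilutions starting at 100 µg/mL, with 1% DMSO final. MIC was read microscopically as the lowest concentration with no normally shaped or motile cells. For IC50, Alamar Blue was added for a further 2 h, fluorescence was measured, and values were obtained by linear interpolation.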

[3] = (§2) Cytotoxicity against human HT-29 cells; assay type: cell-based; details: human, HT-29 cells; read-out: MIC
Outline: (§3)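 HT-29 cells were seeded at 5000 cells/100 µL in MEM with 10% heat-inactivated FCS at 37 °C and 5% CO2. They were exposed for 72 h to threefold dilutions starting at […], with 1% DMSO final. MIC was read microscopically, and IC50 came from Alamar Blue fluorescence after 2 h by linear interpolation.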

HT-29 = test: as §2; assay type: cell-based; details: Homo sapiens, HT-29; outline: as §3
[4] = test system: Staphylococcus epidermidis; test: Antimicrobial activity against Staphylococcus epidermis ATCC 12228 after 24 hrs by agar diffusion assay; assay type: functional; outline: as §1
[5] = Selectivity index, ratio of IC50 for human HT29 cells to IC50 for Trypanosoma brucei rhodesiense STIB 900; assay type: toxicity, cell-based, HT-29; details: HT29 cells versus Trypanosoma brucei rhodesiense STIB 900, read-out: Ratio IC50
Outline: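 The index was calculated as the HT-29 IC50 divided by the T. b. rhodesiense IC50. Both IC50s came from 72 h exposures read by Alamar Blue fluorescence, with linear interpolation.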

Escherichia coli = test: Antimicrobial activity against Escherichia coli NCTC 8196 after 24 hrs by agar diffusion assay; assay type: functional; outline: as §1
Leishmania donovani = test: Antileishmanial activity against Leishmania donovani MHOM/ET/67/L82 infected in mouse peritoneal macrophages after 5 days
[6] = test system: Trypanosoma brucei rhodesiense; test: Antitrypanosomal activity against blood stream form of Trypanosoma brucei rhodesiense STIB 900 at 100 ug/ml; assay type: functional, organism-based

CC(=O)/C=C/[C@@]1(O)[C@@H](C)C[C@@H](O)CC1(C)C
inhibition zone (IZ) (Corynebacterium xerosis): 3 mm
inhibition zone (IZ) [1]: 5 mm
inhibition zone (IZ) (Staphylococcus aureus): 3 mm
inhibition zone (IZ) (Candida albicans): 5 mm
Activity (Trypanosoma cruzi): inactive
IC50 [2]: 18 µg/mL (≈ 79.5 µM)
MIC [2]: 100 µg/mL (≈ 442 µM)
MCC [3]: > 100 µg/mL
IC50 (HT-29): 17 µg/mL (≈ 75.1 µM)
inhibition zone (IZ) [4]: 0 mm
selectivity ratio [5]: 1
inhibition zone (IZ) (Escherichia coli): 1 mm
IC50 (Leishmania donovani; 5 d): 77 µg/mL (≈ 340 µM)
Activity [6]: inactive

Nc1nc(N)nc(Nc2ccc([As]3SCC(CO)S3)cc2)n1 (stereo not drawn) [MELARSOPROL]
IC50 [2]: 0.0004 µg/mL
MIC [2]: 0.011 µg/mL
MCC [3]: 11 µg/mL
IC50 (HT-29): 3.6 µg/mL
selectivity ratio [5]: 9000

CC(=O)/C=C/[C@]1(O)[C@@H](C)C[C@@H](O)CC1(C)C
inhibition zone (IZ) (Corynebacterium xerosis): 13 mm
inhibition zone (IZ) [1]: 18 mm
inhibition zone (IZ) (Staphylococcus aureus): 10.5 mm
inhibition zone (IZ) (Candida albicans): 4.5 mm
Activity (Trypanosoma cruzi): inactive
IC50 [2]: 31 µg/mL (≈ 137 µM)
MIC [2]: 100 µg/mL (≈ 442 µM)
MCC [3]: 56 µg/mL
IC50 (HT-29): 8.1 µg/mL (≈ 35.8 µM)
inhibition zone (IZ) [4]: 8 mm
selectivity ratio [5]: 0.3
inhibition zone (IZ) (Escherichia coli): 2 mm
Activity (Leishmania donovani): inactive
Activity [6]: inactive

CC(=O)/C=C/[C@]1(O)[C@H](C)C[C@H](O)CC1(C)C [EPIBOSCIALIN]
inhibition zone (IZ) (Corynebacterium xerosis): 12 mm
inhibition zone (IZ) [1]: 20 mm
inhibition zone (IZ) (Staphylococcus aureus): 10 mm
inhibition zone (IZ) (Candida albicans): 15.5 mm
Activity (Trypanosoma cruzi): inactive
IC50 [2]: 0.9 µg/mL (≈ 3.98 µM)
MIC [2]: 3.7 µg/mL (≈ 16.3 µM)
MCC [3]: 56 µg/mL
IC50 (HT-29): 8.5 µg/mL (≈ 37.6 µM)
inhibition zone (IZ) [4]: 8 mm
selectivity ratio [5]: 9.4
inhibition zone (IZ) (Escherichia coli): 1.5 mm
Activity (Leishmania donovani): inactive
IC50 [6]: 0.9 µg/mL (≈ 3.98 µM)
MIC [6]: 3.7 µg/mL (≈ 16.3 µM)

CC(=O)/C=C/[C@@]1(O)[C@H](C)C[C@H](O)CC1(C)C [BOSCIALIN]
inhibition zone (IZ) (Corynebacterium xerosis): 2 mm
inhibition zone (IZ) [1]: 9.5 mm
inhibition zone (IZ) (Staphylococcus aureus): 2.5 mm
inhibition zone (IZ) (Candida albicans): 4 mm
Activity (Trypanosoma cruzi): inactive
IC50 [2]: 1.9 µg/mL (≈ 8.4 µM)
MIC [2]: 11 µg/mL (≈ 48.6 µM)
MCC [3]: > 100 µg/mL
IC50 (HT-29): 43 µg/mL (≈ 190 µM)
inhibition zone (IZ) [4]: 0 mm
selectivity ratio [5]: 23
inhibition zone (IZ) (Escherichia coli): 1 mm
Activity (Leishmania donovani): inactive
IC50 [6]: 1.9 µg/mL (≈ 8.4 µM)
MIC [6]: 11 µg/mL (≈ 48.6 µM)
